ChEMBL document CHEMBL1124216, “A novel class of potential central nervous system agents. 3-Phenyl-2-(1-piperazinyl)-5H-1-benzazepines” (1988)

Test system: Mus musculus
Assay: Antimaximal electroshock seizure (MES) activity in mice after peroral administration of 100 mg/kg of compound; 0/5
Format: functional
Conditions: route oral

| SMILES | Activity |
| --- | --- |
| CC(C)c1ccc2c(c1)CC=C(c1ccccc1)C(N1CCN(C)CC1)=N2.O=C(O)/C=C/C(=O)O | 0 |
| C=CCN1CCN(C2=Nc3ccc(Br)cc3CC=C2c2ccccc2)CC1 | 0 |
| Cc1ccc(C2=CCc3ccccc3N=C2N2CCN(C)CC2)cc1.Cl.Cl | 0 |
| NC(=O)N1CCN(C2=Nc3ccc(Cl)cc3CC=C2c2ccccc2)CC1 | 0 |
| CCN1CCN(C2=Nc3ccccc3CC=C2c2ccccc2Cl)CC1.Cl.Cl | 0 |
| CCN1CCN(C2=Nc3ccccc3CC=C2c2ccc(C)cc2)CC1.Cl.Cl | 0 |
| Cl.Cl.OCCN1CCN(C2=Nc3cc(Cl)ccc3CC=C2c2ccc(Cl)cc2)CC1 | 0 |
| Clc1ccccc1C1=CCc2cc(Br)ccc2N=C1N1CCNCC1.O=C(O)/C=C/C(=O)O | 0 |
| Cl.Cl.OCCN1CCN(C2=Nc3cc(Cl)ccc3CC=C2c2ccccc2)CC1 | 0 |
| Brc1ccc2c(c1)CC=C(c1ccccc1)C(N1CCN(c3ccccc3)CC1)=N2 | 0 |
| CN1CCN(C2=Nc3ccc(Br)cc3CC=C2c2ccc(Cl)cc2)CC1.Cl.Cl | 0 |
| Brc1ccc2c(c1)CC=C(c1ccccc1)C(N1CCCCC1)=N2 | 0 |
| Brc1ccc2c(c1)CC=C(c1ccccc1)C(N1CCNCC1)=N2.O=C(O)/C=C/C(=O)O | 0 |
| Cl.Cl.OCCN1CCN(C2=Nc3ccc(Br)cc3CC=C2c2ccc(Cl)cc2)CC1 | 0 |

Test system: Mus musculus
Assay: Antipentylene tetrazole activity was determined in mice when administered perorally
Format: functional
Conditions: po
Summary of the method: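 Groups of five male Std-ddY mice received compound orally in 0.5% tragacanth, then pentylenetetrazole 175 mg/kg ip. Blockade of the tonic extensor component scored as anticonvulsant. ED50 was the dose protecting 50% of animals (Litchfield-Wilcoxon).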

| SMILES | ED50 |
| --- | --- |
| O=C1NC(=O)C(c2ccccc2)(c2ccccc2)N1 [PHENYTOIN] | 3.7 mg/kg |
| OCCN1CCN(C2=Nc3ccc(Br)cc3CC=C2c2ccccc2)CC1 | 13.2 mg/kg |
| NC(=O)N1c2ccccc2C=Cc2ccccc21 [CARBAMAZEPINE] | 10.3 mg/kg |

Test system: Mus musculus
Assay: 3,4 -Dihydroxy phenylacetic acid (DOPAC) levels in mouse brain at 50 mg/kg dose.
Format: functional
Conditions: not given
Summary of the method: (§1)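 Male Std-ddY mice, 20-25 g, dosed orally with compound in 0.5% aqueous tragacanth. DOPAC was measured fluorometrically after purification by column chromatography on Sephadex G-10 and QAE-Sephadex. Brains from five mice per compound were pooled for each determination.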

| SMILES | Control |
| --- | --- |
| CN1CCN(C2=Nc3ccccc3CC=C2c2ccc(Br)cc2)CC1.Cl.Cl | 233% |

Test system: Mus musculus
Assay: Antiexploratory activity (EXPL) of mice determined by an antimex activity meter, 50 mg/kg of dose was administered perorally; No inhibition
Format: functional
Conditions: route oral

| SMILES | inhibition in vivo at 50 mg/kg |
| --- | --- |
| Fc1ccc(C2=CCc3ccccc3N=C2N2CCN(Cc3ccccc3)CC2)cc1 | < 30% |
| CN1CCN(C2=Nc3ccccc3CC=C2c2ccc(Br)cc2)CC1.Cl.Cl | < 30% |

Test system: Canis familiaris
Assay: Inhibition of apomorphine induced emesis in dogs at 1 mg/kg of dose.
Format: functional
Conditions: Canis lupus familiaris
Summary of the method: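 Beagle dogs (10-15 kg), groups of three, given compound po in a gelatin capsule; 2 h later apomorphine hydrochloride 0.3 mg/kg sc. Vomiting counted for 1 h; mean inhibition as percent of control. ED50 is the dose giving 50% inhibition of emesis, by Litchfield-Wilcoxon.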

| SMILES | inhibition in vivo at 1 mg/kg |
| --- | --- |
| CN1CCN(C2=Nc3ccccc3CC=C2c2ccc(Br)cc2)CC1.Cl.Cl | 72.5% |

Test system: Mus musculus
Assay: Antiexploratory activity (EXPL) of mice determined by an antimex activity meter, 100 mg/kg of dose was administered perorally; No inhibition
Format: functional
Conditions: route oral

| SMILES | inhibition in vivo at 100 mg/kg |
| --- | --- |
| NC(=O)N1CCN(C2=Nc3ccc(Br)cc3CC=C2c2ccccc2)CC1 | < 30% |
| CC(C)c1ccc2c(c1)CC=C(c1ccccc1)C(N1CCN(C)CC1)=N2.O=C(O)/C=C/C(=O)O | < 30% |
| C=CCN1CCN(C2=Nc3ccc(Br)cc3CC=C2c2ccccc2)CC1 | < 30% |
| Cc1ccc(C2=CCc3ccccc3N=C2N2CCN(C)CC2)cc1.Cl.Cl | < 30% |
| NC(=O)N1CCN(C2=Nc3ccc(Cl)cc3CC=C2c2ccccc2)CC1 | < 30% |
| CCN1CCN(C2=Nc3ccccc3CC=C2c2ccccc2Cl)CC1.Cl.Cl | < 30% |
| OCCN1CCN(C2=Nc3ccc(Br)cc3CC=C2c2ccccc2)CC1 | < 30% |
| CCN1CCN(C2=Nc3ccccc3CC=C2c2ccc(C)cc2)CC1.Cl.Cl | < 30% |
| Cl.Cl.OCCN1CCN(C2=Nc3cc(Cl)ccc3CC=C2c2ccc(Cl)cc2)CC1 | < 30% |
| Clc1ccccc1C1=CCc2cc(Br)ccc2N=C1N1CCNCC1.O=C(O)/C=C/C(=O)O | < 30% |
| Cl.Cl.OCCN1CCN(C2=Nc3cc(Cl)ccc3CC=C2c2ccccc2)CC1 | < 30% |
| Brc1ccc2c(c1)CC=C(c1ccccc1)C(N1CCN(c3ccccc3)CC1)=N2 | < 30% |
| CN1CCN(C2=Nc3ccc(Br)cc3CC=C2c2ccc(Cl)cc2)CC1.Cl.Cl | < 30% |
| Brc1ccc2c(c1)CC=C(c1ccccc1)C(N1CCCCC1)=N2 | < 30% |
| Brc1ccc2c(c1)CC=C(c1ccccc1)C(N1CCNCC1)=N2.O=C(O)/C=C/C(=O)O | < 30% |
| Cl.Cl.OCCN1CCN(C2=Nc3ccc(Br)cc3CC=C2c2ccc(Cl)cc2)CC1 | < 30% |

Test system: Mus musculus
Assay: The homovanillic acid (HVA) levels in mouse brain at 10 mg/kg of dose.
Format: functional
Conditions: not given
Summary of the method: (§2)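 Mice dosed orally in 0.5% aqueous tragacanth; brains of five mice per compound pooled. Homovanillic acid measured in brain extracts and reported as brain level.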

| SMILES | Control |
| --- | --- |
| CN1CCN(C2=Nc3ccccc3CC=C2c2ccc(Br)cc2)CC1.Cl.Cl | 162% |

Test system: Mus musculus
Assay: Antitremorine activity(TRM) of mice after peroral administration of 100 mg/kg of compound; Moderate inhibition (51-71%)
Format: functional
Conditions: route oral

| SMILES | inhibition in vivo at 100 mg/kg |
| --- | --- |
| CC(C)c1ccc2c(c1)CC=C(c1ccccc1)C(N1CCN(C)CC1)=N2.O=C(O)/C=C/C(=O)O | 51% |
| Cl.Cl.OCCN1CCN(C2=Nc3cc(Cl)ccc3CC=C2c2ccccc2)CC1 | 51% |

Test system: Mus musculus
Assay: The homovanillic acid (HVA) levels in mouse brain at 50 mg/kg of dose.
Format: functional
Conditions: not given
Summary of the method: as §2

| SMILES | Control |
| --- | --- |
| CN1CCN(C2=Nc3ccccc3CC=C2c2ccc(Br)cc2)CC1.Cl.Cl | 294% |

Test system: Mus musculus
Assay: Exploratory activity of mice determined by an antimex activity meter, 50 mg/kg of dose was administered perorally
Format: functional
Conditions: Mus musculus, po
Summary of the method: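 Male Std-ddY mice (20-25 g), five per dose; compound in 0.5% aqueous tragacanth given orally. Two hours later each mouse placed in an Animex activity meter cage and locomotor activity counted for 3 min. Mean suppression expressed as percent inhibition of control; ED50 by Litchfield-Wilcoxon.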

| SMILES | inhibition in vivo at 50 mg/kg |
| --- | --- |
| CN1CCN(C2=Nc3ccccc3CC=C2c2ccc(Br)cc2)CC1.Cl.Cl | 13.2% |

Same assay, conditions: route oral, 50 mg/kg

| SMILES | Inhibition |
| --- | --- |
| CN1CCN(C2=Nc3ccccc3CC=C2c2ccc(Br)cc2)CC1.Cl.Cl | 13.2% |

Test system: Mus musculus
Assay: Antitremorine activity(TRM) of mice after peroral administration of 100 mg/kg of compound; Slight inhibition (31-50%)
Format: functional
Conditions: route oral

| SMILES | inhibition in vivo at 100 mg/kg |
| --- | --- |
| Cc1ccc(C2=CCc3ccccc3N=C2N2CCN(C)CC2)cc1.Cl.Cl | 31% |
| CCN1CCN(C2=Nc3ccccc3CC=C2c2ccccc2Cl)CC1.Cl.Cl | 31% |

Test system: Mus musculus
Assay: Antimaximal electroshock seizure activity was determined in mice when administered perorally
Format: functional
Conditions: po

| SMILES | ED50 |
| --- | --- |
| O=C1NC(=O)C(c2ccccc2)(c2ccccc2)N1 [PHENYTOIN] | 7.9 mg/kg |
| OCCN1CCN(C2=Nc3ccc(Br)cc3CC=C2c2ccccc2)CC1 | 14.6 mg/kg |
| NC(=O)N1c2ccccc2C=Cc2ccccc21 [CARBAMAZEPINE] | 13.3 mg/kg |

Test system: Mus musculus
Assay: 3,4 -Dihydroxy phenylacetic acid (DOPAC) levels in mouse brain at 10 mg/kg dose.
Format: functional
Conditions: not given
Summary of the method: as §1

| SMILES | Control |
| --- | --- |
| CN1CCN(C2=Nc3ccccc3CC=C2c2ccc(Br)cc2)CC1.Cl.Cl | 161% |

Test system: Mus musculus
Assay: Antireserpine activity (RES) of mice after peroral administration of 100 mg/kg of compound; No inhibition
Format: functional
Conditions: route oral

| SMILES | inhibition in vivo at 100 mg/kg |
| --- | --- |
| NC(=O)N1CCN(C2=Nc3ccc(Br)cc3CC=C2c2ccccc2)CC1 | < 30% |
| CC(C)c1ccc2c(c1)CC=C(c1ccccc1)C(N1CCN(C)CC1)=N2.O=C(O)/C=C/C(=O)O | < 30% |
| NC(=O)N1CCN(C2=Nc3ccc(Cl)cc3CC=C2c2ccccc2)CC1 | < 30% |
| CCN1CCN(C2=Nc3ccccc3CC=C2c2ccccc2Cl)CC1.Cl.Cl | < 30% |
| OCCN1CCN(C2=Nc3ccc(Br)cc3CC=C2c2ccccc2)CC1 | < 30% |
| CCN1CCN(C2=Nc3ccccc3CC=C2c2ccc(C)cc2)CC1.Cl.Cl | < 30% |
| Cl.Cl.OCCN1CCN(C2=Nc3cc(Cl)ccc3CC=C2c2ccc(Cl)cc2)CC1 | < 30% |
| Clc1ccccc1C1=CCc2cc(Br)ccc2N=C1N1CCNCC1.O=C(O)/C=C/C(=O)O | < 30% |
| Cl.Cl.OCCN1CCN(C2=Nc3cc(Cl)ccc3CC=C2c2ccccc2)CC1 | < 30% |
| Brc1ccc2c(c1)CC=C(c1ccccc1)C(N1CCN(c3ccccc3)CC1)=N2 | < 30% |
| CN1CCN(C2=Nc3ccc(Br)cc3CC=C2c2ccc(Cl)cc2)CC1.Cl.Cl | < 30% |
| Cl.Cl.OCCN1CCN(C2=Nc3ccc(Br)cc3CC=C2c2ccc(Cl)cc2)CC1 | < 30% |

Test system: Mus musculus
Assay: Antireserpine activity (RES) of mice after peroral administration of 100 mg/kg of compound; Slight inhibition (31-50%)
Format: functional
Conditions: route oral

| SMILES | inhibition in vivo at 100 mg/kg |
| --- | --- |
| C=CCN1CCN(C2=Nc3ccc(Br)cc3CC=C2c2ccccc2)CC1 | 31% |
| Cc1ccc(C2=CCc3ccccc3N=C2N2CCN(C)CC2)cc1.Cl.Cl | 31% |
| Brc1ccc2c(c1)CC=C(c1ccccc1)C(N1CCCCC1)=N2 | 31% |
| Brc1ccc2c(c1)CC=C(c1ccccc1)C(N1CCNCC1)=N2.O=C(O)/C=C/C(=O)O | 31% |

Test system: Mus musculus
Assay: Antitremorine activity(TRM) of mice after peroral administration of 100 mg/kg of compound; No inhibition
Format: functional
Conditions: route oral

| SMILES | inhibition in vivo at 100 mg/kg |
| --- | --- |
| NC(=O)N1CCN(C2=Nc3ccc(Br)cc3CC=C2c2ccccc2)CC1 | < 30% |
| C=CCN1CCN(C2=Nc3ccc(Br)cc3CC=C2c2ccccc2)CC1 | < 30% |
| NC(=O)N1CCN(C2=Nc3ccc(Cl)cc3CC=C2c2ccccc2)CC1 | < 30% |
| OCCN1CCN(C2=Nc3ccc(Br)cc3CC=C2c2ccccc2)CC1 | < 30% |
| CCN1CCN(C2=Nc3ccccc3CC=C2c2ccc(C)cc2)CC1.Cl.Cl | < 30% |
| Cl.Cl.OCCN1CCN(C2=Nc3cc(Cl)ccc3CC=C2c2ccc(Cl)cc2)CC1 | < 30% |
| Clc1ccccc1C1=CCc2cc(Br)ccc2N=C1N1CCNCC1.O=C(O)/C=C/C(=O)O | < 30% |
| Brc1ccc2c(c1)CC=C(c1ccccc1)C(N1CCN(c3ccccc3)CC1)=N2 | < 30% |
| CN1CCN(C2=Nc3ccc(Br)cc3CC=C2c2ccc(Cl)cc2)CC1.Cl.Cl | < 30% |
| Brc1ccc2c(c1)CC=C(c1ccccc1)C(N1CCCCC1)=N2 | < 30% |
| Cl.Cl.OCCN1CCN(C2=Nc3ccc(Br)cc3CC=C2c2ccc(Cl)cc2)CC1 | < 30% |

Test system: Mus musculus
Assay: Antimaximal electroshock seizure (MES) activity in mice after peroral administration of 100 mg/kg of compound; 5/5
Format: functional
Conditions: route oral

| SMILES | Activity |
| --- | --- |
| NC(=O)N1CCN(C2=Nc3ccc(Br)cc3CC=C2c2ccccc2)CC1 | 5 |
| OCCN1CCN(C2=Nc3ccc(Br)cc3CC=C2c2ccccc2)CC1 | 5 |
